{"source": "PubChem BioAssay AID1217", "about": "(Sanford-Burnham Center for Chemical Genomics, 2008)", "note": "The whole screen tested about 190,000 compounds, of which about 1,300 (0.68%) were called active. Many of the other results were omitted from the sample, so actives are more common in it than they were. Unmarked numbers belong to inactive results.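 How the source made its calls: active means primary screen inhibition at 20 µM above a set limit (cut at about 50% in these data); inactive means the rest.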", "data": [{"system": "diaphorase (Clostridium kluyveri)", "test": "diaphorase inhibitors and chemical oxidizers, primary screen, counter-screen for diaphorase-coupled primary assays, biochemical, uHTS, resorufin fluorescence (AID 1217);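 further: plate controls were DMSO with full reaction for no effect and wells lacking NADH for full effect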", "conditions": "diaphorase resazurin-to-resorufin fluorescence, NADH, 16 min; at 20 µM; hits give high values", "how_it_was_run": "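Assay system: diaphorase enzyme from Clostridium kluyveri; Input: enzyme working solution with 0.14 U/mL diaphorase; Timing: 16 min at room temperature; Technique: resorufin fluorescence, excitation 544 nm, emission 590 nm; Benchmarks: positive control minus NADH, DMSO neutral control.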", "values": [{"smiles": "COc1ccccc1N=C1SCCCN1C", "inhibition": "7.6%"}, {"smiles": "COc1ccccc1N=Nc1c(O)[nH]c(=S)[nH]c1=O", "inhibition": "51.2% (active)"}, {"smiles": "CN(C)c1nc(N(C)C)nc(N(C#N)CCCl)n1", "inhibition": "-15.8%"}, {"smiles": "COc1ccccc1-n1c(O)c(C=NC2CC2)c(=O)[nH]c1=O", "inhibition": "7.4%"}, {"smiles": "O=C1N=c2ccccc2=C/C1=C\\c1c(O)[nH]c(=S)[nH]c1=O", "inhibition": "20%"}, {"smiles": "COc1cccc(N2C(=O)NC(=O)/C(=C\\c3ccc([N+](=O)[O-])s3)C2=O)c1", "inhibition": "27.2%"}, {"smiles": "Cc1ccc2c(c1)=C/C(=C\\c1c(O)[nH]c(=O)[nH]c1=O)C(=O)N=2", "inhibition": "65.8% (active)"}, {"smiles": "O=C(Cc1ccccc1)N1CCN(C2CCCCCC2)CC1", "inhibition": "19.6%"}, {"smiles": "COc1ccc(-c2nn(CCC#N)cc2C(=O)O)cc1", "inhibition": "0.1%"}, {"smiles": "COc1ccc(NC(=O)c2cn(CCC#N)nc2-c2ccc([N+](=O)[O-])cc2)cc1", "inhibition": "1.1%"}]}]}
